Series [1] is described as follows: Cytotoxicity against human MT4 cells after 96 hrs by MTT assay. It counts as cell-based. The procedure, abridged: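 Exponentially growing MT-4 cells seeded at 1×10^5 cells/mL in RPMI-1640 with 10% FBS, penicillin and streptomycin. Incubated with serial compound dilutions at 37 °C, 5% CO2 for 96 h; viability by MTT. CC50 by linear regression relative to untreated controls; mean of three independent determinations.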

Series [2] concerns Human immunodeficiency virus 1. The series can be described thus: Antiviral activity against HIV1 3B infected in human MT4 cells assessed as inhibition of virus-induced cytopathogenicity after 4 days by MTT assay. In kind it is functional, organism-based. Conditions: Human immunodeficiency virus 1, 3B, MT4, 96 h. Put shortly:
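MT-4 cells (1×10^4 per well) were infected with HIV-1 IIIB at 100 CCID50, m.o.i. 0.01, together with serial compound dilutions. Viability was read by MTT after 4 days at 37 °C. EC50 was taken by linear regression versus untreated controls. Mean of three determinations.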

Series [3] can be described thus: Cytotoxicity against MDBK cells after 48 to 96 hrs by MTT assay. In kind it is cell-based, Bos taurus. Conditions: cattle. Put shortly:
(§1)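 MDBK seeded at 6×10^5 and BHK at 1×10^6 cells/mL in MEM-Earle's with L-glutamine, 1 mM pyruvate, kanamycin, plus 10% horse serum (MDBK) or 10% FBS (BHK). Cells were grown at 37 °C, 5% CO2 with serial compound dilutions (DMSO stocks diluted in medium). Viability by MTT after 48–96 h. CC50 was taken by linear regression versus untreated controls; three independent determinations.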

Series [4] is described as follows: Antiviral activity against Bovine viral diarrhea virus 1-NADL infected in MDBK cells assessed as inhibition of virus-induced cytopathogenicity after 3 to 4 days by MTT assay. It counts as functional, cell-based. Conditions: Bovine viral diarrhea virus isolates and strains. Put shortly:
(§2)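 Host cells were seeded in 96-well plates at 3×10^4 cells/well (MDBK) or 5×10^4 cells/well (BHK-21) and grown to confluent monolayers overnight. They were infected at m.o.i. 0.01 in maintenance MEM with 0.5% inactivated FBS. Serial compound dilutions were added after 1 h. Viability was read by MTT after 3–4 days at 37 °C. EC50 was taken by linear regression against untreated controls. Mean of three determinations.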

Series [5] is described as follows: Cytotoxicity against BHK21 cells after 48 to 96 hrs by MTT assay. It counts as cell-based, Mesocricetus auratus, BHK-21. As to conditions: hamster. The procedure, abridged:
as §1

A further series concerns Yellow fever virus. The series can be described thus: Antiviral activity against Yellow fever virus 17D Stamaril Pasteur J07B01 infected in hamster BHK21 cells assessed as inhibition of virus-induced cytopathogenicity after 3 to 4 days by MTT assay. It counts as functional, cell-based. Conditions: Stamaril Pasteur J07B01, BHK-21. The procedure, abridged:
as §2

The next series relates to Reovirus sp. Kind of series: Antiviral activity against Reovirus type-1 3651 infected in hamster BHK21 cells assessed as inhibition of virus-induced cytopathogenicity after 3 to 4 days by MTT assay. Conditions: Reovirus sp., 3651, BHK-21. In kind it is functional, organism-based. The procedure, abridged:
as §2

A short description of series [6]: Cytotoxicity against african green monkey Vero 76 cells after 48 to 96 hrs by crystal violet staining. It counts as cell-based. Conditions: chlorocebus sabaeus. Put shortly:
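Vero-76 cells were seeded at 4×10^5 cells/mL in D-MEM with L-glutamine, kanamycin and 10% FBS, then exposed to serial compound dilutions at 37 °C, 5% CO2 for 48–96 h. Viability was read by crystal violet staining. 50% cytotoxic concentration by linear regression relative to untreated controls; mean of three independent determinations.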

A further series has as its system Coxsackievirus B5. Kind of series: Antiviral activity against Human coxsackievirus B5 Ohio-1 infected in african green monkey Vero 76 cells assessed as reduction of virus-induced plaque formation after 3 days using crystal violet staining. Conditions: Enterovirus B, Ohio-1, Vero, 72 h. In kind it is functional, organism-based.
Another series has as its system Poliovirus 1. Kind of series: Antiviral activity against Human poliovirus 1 strain Sabin Chat infected in african green monkey Vero 76 cells assessed as virus-induced reduction of plaque formation after 2 days using crystal violet staining. In kind it is functional, cell-based. Conditions: Enterovirus C, 48 h.
A further series has as its system Human orthopneumovirus. The series can be described thus: Antiviral activity against Human respiratory syncytial virus A2 infected in african green monkey Vero 76 cells assessed as reduction of virus-induced plaque formation after 5 days using crystal violet staining. In kind it is functional, organism-based. As to conditions: 120 h.
The subject of series [7] is Vesicular stomatitis Indiana virus. The series can be described thus: Antiviral activity against clinical isolate Vesicular stomatitis Indiana virus infected in african green monkey Vero 76 cells assessed as reduction of virus-induced plaque formation after 2 days using crystal violet staining. In kind it is functional, organism-based. As to conditions: 48 h.
Series [8] is described as follows: Antiviral activity against Vaccinia virus Lister Elstree infected in african green monkey Vero 76 cells assessed as reduction of virus-induced plaque formation after 3 days using crystal violet staining. Conditions: 72 h. It counts as functional, cell-based.
The subject of the next series is Human alphaherpesvirus 1. The series can be described thus: Antiviral activity against Human herpesvirus 1 strain KOS infected in african green monkey Vero 76 cells assessed as reduction of virus-induced plaque formation after 3 days using crystal violet staining. Conditions: Human alphaherpesvirus 1, KOS, 72 h. In kind it is functional, organism-based.

The structures appear in SMILES notation.

In [1], `CC(=O)Nc1ccc(-c2nc3cc4cccnc4c(Cl)c3[nH]2)cc1` came in with a CC50 at 96 h above 100 µM. Further, the EC50 in series [2] was above 100 µM; in series [4] it was 11 µM; in the series with Yellow fever virus, above 100 µM; with Reovirus sp. it was 51 µM; with Coxsackievirus B5, above 100 µM; in the series with Poliovirus 1, above 100 µM. The EC50 (with Human orthopneumovirus; in [7]; in series [8]; in the series on Human alphaherpesvirus 1) was above 100 µM throughout. In addition, the CC50 in series [3], in [5] and in series [6] was above 100 µM in each case.
In series [1], `CCOC(=O)C(C)c1nc2cc3cccnc3c(Cl)c2[nH]c1=O` (configuration not stated) displayed a CC50 at 96 h of 59 µM. Also, the EC50 in series [2] was above 59 µM; in [4] it was 19 µM; with Yellow fever virus it was above 100 µM; in the series on Reovirus sp., above 100 µM; in the series on Coxsackievirus B5 it was above 100 µM; in the series on Poliovirus 1 it was at least 100 µM. The EC50 in the series with Human orthopneumovirus was above 100 µM; in series [7] it was at least 100 µM; in series [8], above 100 µM; in the series with Human alphaherpesvirus 1, at least 100 µM. The CC50 in series [3], in series [5] and in series [6] was above 100 µM each time.
`O=[N+]([O-])c1ccc(-c2nc3cc4cccnc4cc3[nH]2)c2ccccc12` registered a CC50 at 96 h in series [1] of 6 µM. The EC50 was above 6 µM in [2]; above 18 µM in series [4]; above 100 µM in the series on Yellow fever virus; 50 µM in the series on Reovirus sp.; above 100 µM in the series on Coxsackievirus B5; above 100 µM in the series with Poliovirus 1. Moreover, the EC50 (in the series with Human orthopneumovirus; in series [7]; in [8]) was above 100 µM each time. For the same compound, the figures for the 50% cytotoxic concentration (CC50) in series [3], in series [5] and in series [6] were 18 µM, above 100 µM and above 100 µM, respectively.
Regarding `O=[N+]([O-])c1ccc(-c2nc3cc4cccnc4cc3[nH]2)cc1`, the CC50 at 96 h in [1] was above 100 µM. Besides, the EC50 in [2] is above 100 µM; in [4], 20 µM; in the series with Yellow fever virus it was above 100 µM; in the series on Reovirus sp. it was 67 µM; with Coxsackievirus B5 it was 35 µM; in the series with Poliovirus 1, above 95 µM. Further, the half-maximal effective concentration (EC50) (in the series on Human orthopneumovirus; in [7]; in series [8]) was above 95 µM in each case. Besides, the CC50 in series [3] was 90 µM; in series [5], above 100 µM; in series [6], 95 µM.
Compound `O=C1Nc2ccc(Cl)cc2[C@@](C#CC2CC2)(C(F)(F)F)O1` [EFAVIRENZ] displayed a CC50 at 96 h in [1] of 40 µM.
Turning to `[O-][n+]1n[nH]c2c(Cl)c3nccc(O)c3cc21`, in series [1], the cytotoxic concentration (CC50) at 96 h was above 100 µM. Also, the EC50 (in series [2]; in [4]; in the series on Yellow fever virus; in the series on Reovirus sp.; in the series on Coxsackievirus B5; in the series on Poliovirus 1) was above 100 µM throughout. Moreover, the EC50 (with Human orthopneumovirus; in series [7]; in series [8]) was above 100 µM throughout. Besides, the CC50 in series [3], in [5] and in series [6] was above 100 µM throughout.
For `COc1c(C)c2c(c(O)c1C/C=C(\C)CCC(=O)O)C(=O)OC2` [MYCOPHENOLIC ACID], the 50% cytotoxic concentration (CC50) in series [6] was at least 12.5 µM. Moreover, the EC50 in [8] is 1.5 µM.
Compound `CC(=O)n1nnc2c(Cl)c3ncccc3cc21` showed a CC50 at 96 h in series [1] of 46 µM. Besides, the EC50 is above 46 µM in series [2]; above 30 µM in series [4]; above 72 µM in the series on Yellow fever virus; above 100 µM with Coxsackievirus B5; above 100 µM with Poliovirus 1; above 100 µM in the series with Human orthopneumovirus. In addition, the concentration giving a half-maximal response (EC50) (in series [7]; in series [8]; with Human alphaherpesvirus 1) was above 100 µM in each case. The results for the cytotoxic concentration (CC50) in series [3], in series [5] and in [6] were 30 µM, 72 µM and above 100 µM, respectively.
Consider `C[C@@]1(O)[C@H](O)[C@@H](CO)O[C@H]1n1cnc2c(=O)[nH]c(N)nc21` [2'-B-METHYL-GUANOSINE], for which the CC50 in series [3] and in series [5] was above 10 µM throughout. Further, the EC50 in series [4] was 1.1 µM; in the series on Yellow fever virus, 1.9 µM.
In [1], `c1cnc2cc3[nH]cnc3cc2c1` yielded a CC50 at 96 h above 100 µM. Also, the EC50 (in series [2]; in [4]; with Yellow fever virus; in the series on Reovirus sp.; in the series on Coxsackievirus B5; in the series with Poliovirus 1) was above 100 µM each time. In addition, the EC50 (in series [7]; in [8]; with Human alphaherpesvirus 1) was above 100 µM throughout. The CC50 in series [3], in [5] and in [6] was above 100 µM throughout.
Consider `Clc1c2ncccc2cc2nc[nH]c12`, for which the CC50 at 96 h in series [1] was above 100 µM. The EC50 (in series [2]; in [4]; in the series with Yellow fever virus; in the series with Reovirus sp.; in the series on Coxsackievirus B5; with Poliovirus 1) was above 100 µM each time. Besides, the EC50 (in series [7]; in [8]; with Human alphaherpesvirus 1) was above 100 µM each time. For the same compound, the CC50 in series [3], in series [5] and in series [6] was above 100 µM throughout.
As for `C#C[C@@]1(O)[C@H](O)[C@@H](CO)O[C@H]1n1ccc(N)nc1=O` [2'-ETHYNYL-D-CYTIDINE], in series [6], the CC50 is above 100 µM. The EC50 in the series on Coxsackievirus B5 turned out to be 27 µM.
Turning to `Nc1nc2c(ncn2COCCO)c(=O)[nH]1` [ACYCLOVIR], in [6], the half-maximal cytotoxic concentration (CC50) is above 100 µM.
`O=[N+]([O-])c1c2cccnc2c(Cl)c2[nH]n[n+]([O-])c12`: the CC50 at 96 h in [1] was above 100 µM. Besides, the EC50 (in series [2]; in series [4]; with Yellow fever virus; in the series with Coxsackievirus B5; in the series with Poliovirus 1; in the series with Human orthopneumovirus) was above 100 µM each time. The EC50 in series [7] and in series [8] was above 100 µM throughout. Also, the CC50 in [3], in series [5] and in series [6] was above 100 µM throughout.
In series [1], `[O-][n+]1n[nH]c2c(Cl)c3ncccc3cc21` yielded a CC50 at 96 h above 100 µM. The EC50 is above 100 µM in series [2]; above 100 µM in [4]; above 100 µM with Yellow fever virus; 86 µM in the series on Coxsackievirus B5; above 100 µM with Poliovirus 1; above 100 µM in the series on Human orthopneumovirus. In addition, the EC50 (in series [7]; in series [8]; with Human alphaherpesvirus 1) was above 100 µM each time. For the same compound, the CC50 in series [3], in series [5] and in series [6] was above 100 µM throughout.
With `O=c1cnn([C@@H]2O[C@H](CO)[C@@H](O)[C@H]2O)c(=O)[nH]1` [6-AZAURIDINE], the CC50 in series [6] is at least 12.5 µM. In the series on Human orthopneumovirus, the EC50 amounted to 1.2 µM.
As to `C[C@@]1(O)[C@H](O)[C@@H](CO)O[C@H]1n1ccc(N)nc1=O`, in [5], the CC50 is above 100 µM. Moreover, the EC50 with Reovirus sp. is 16 µM.
Turning to `c1cnc2cc3nccnc3cc2c1`, the CC50 at 96 h in series [1] is above 100 µM. Besides, the EC50 (in [2]; in [4]; in the series with Yellow fever virus; in the series with Coxsackievirus B5; with Poliovirus 1; in series [7]) was above 100 µM each time. The EC50 (in series [8]; in the series with Human alphaherpesvirus 1) was above 100 µM throughout. Moreover, the CC50 in series [3], in series [5] and in series [6] was above 100 µM in each case.

The record behind these values is ChEMBL document CHEMBL1938334, “Quinoline tricyclic derivatives. Design, synthesis and evaluation of the antiviral activity of three new classes of RNA-dependent RNA polymerase inhibitors” (Bioorg Med Chem, 2011).
